≈ marks a conversion by molar mass, not a printed value. Calls of active or inactive are those of the source. The calls are words filed in the database; no cut-off is given here.
What was measured:
Assay type in all cases: functional, cell-based
[1] = system: NCI-H187; experiment: Cytotoxicity against human NCI-H187 cells
Outline: (§1)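 Colorimetric cytotoxicity assay following Skehan and co-workers' method. The cells were human KB (epidermoid carcinoma of the mouth), BC1 (breast cancer) and NCI-H187 (small cell lung cancer). Ellipticine and doxorubicin were the reference compounds.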

[2] = system: KB; experiment: Cytotoxicity against human KB cells; outline: as §1
[3] = (§2) Cytotoxicity against human BC1 cells; outline: as §1
[4] = system: BC1; experiment: as §2; outline: as §1

C=C/C(C)=C\C[C@]1(C)[C@H](C)CC[C@@]23C(=C[C@H](OC(=O)CCC)C[C@@H]12)[C@@H](OC(C)=O)O[C@H]3OC(C)=O (relative stereo) [CASEARGREWINS E]
IC50 [1]: 0.15 µg/mL (≈ 0.307 µM) | IC50 [2]: 0.66 µg/mL (≈ 1.35 µM) | IC50 [3]: 0.91 µg/mL (≈ 1.86 µM)

C=C/C(C)=C\C[C@]1(C)[C@H](C)C[C@H](O)[C@@]23C(=C[C@H](OC(=O)CCC)C[C@@H]12)[C@@H](OC(C)=O)O[C@H]3OC(C)=O (relative stereo) [CASEARGREWINS F]
IC50 [1]: 4.72 µg/mL (≈ 9.35 µM) | Activity [2]: inactive | IC50 [3]: 0.2 µg/mL (≈ 0.396 µM)

C=C/C(C)=C\C[C@]1(C)[C@H](C)C[C@H](O)[C@@]23C(=C[C@H](OC(=O)CCC)C[C@@H]12)[C@@H](OC)O[C@H]3OC(C)=O (relative stereo) [CASEARGREWINS G]
IC50 [1]: 5.57 µg/mL (≈ 11.7 µM) | IC50 [2]: 0.67 µg/mL (≈ 1.41 µM) | IC50 [3]: 3.97 µg/mL (≈ 8.33 µM)

C=C/C(C)=C\C[C@]1(C)[C@H](C)CC[C@@]23C(=C[C@H](OC(=O)CCCCC)C[C@@H]12)[C@@H](OC(C)=O)O[C@H]3OC(C)=O (relative stereo) [CASEARGREWINS H]
IC50 [1]: 0.54 µg/mL (≈ 1.05 µM) | IC50 [2]: 0.88 µg/mL (≈ 1.7 µM) | IC50 [3]: 0.21 µg/mL (≈ 0.406 µM)

C=C/C(C)=C\C[C@]1(C)[C@H](C)C[C@H](O)[C@@]23C(=C[C@H](OC(=O)CCCCC)C[C@@H]12)[C@@H](OC(C)=O)O[C@H]3OC(C)=O (relative stereo) [CASEARGREWINS I]
IC50 [1]: 0.33 µg/mL (≈ 0.62 µM) | IC50 [2]: 3.04 µg/mL (≈ 5.71 µM) | IC50 [3]: 0.36 µg/mL (≈ 0.676 µM)

C=C/C(C)=C\C[C@]1(C)[C@H](C)C[C@H](O)[C@@]23C(=C[C@H](OC(=O)CCCCC)C[C@@H]12)[C@@H](OC)O[C@H]3OC(C)=O (relative stereo) [CASEARGREWINS J]
IC50 [1]: 1.22 µg/mL (≈ 2.42 µM) | Activity [2]: inactive | IC50 [3]: 0.99 µg/mL (≈ 1.96 µM)

C=C/C(C)=C\C[C@]1(C)[C@H](C)[C@@H](O)[C@H](O)[C@@]23C(=C[C@H](OC(=O)CCCCC)C[C@@H]12)[C@@H](OC)O[C@H]3OC(C)=O (relative stereo) [CASEARGREWINS K]
IC50 [1]: 5.11 µg/mL (≈ 9.81 µM) | Activity [2]: inactive | IC50 [3]: 3.4 µg/mL (≈ 6.53 µM)

C=C/C(C)=C\C[C@]1(C)[C@H](C)C[C@H](O)[C@@]23C(=C[C@H](OC(=O)CC(C)C)C[C@@H]12)[C@@H](OC(C)=O)O[C@H]3OC(C)=O (relative stereo) [CASEARGREWINS L]
IC50 [1]: 0.32 µg/mL (≈ 0.617 µM) | IC50 [2]: 6 µg/mL (≈ 11.6 µM) | Activity [4]: inactive

COc1cccc2c1C(=O)c1c(O)c3c(c(O)c1C2=O)C[C@@](O)(C(=O)CO)C[C@@H]3O[C@H]1C[C@H](N)[C@H](O)[C@H](C)O1 [DOXORUBICIN]
IC50 [1]: 0.048 µg/mL (≈ 0.0883 µM) | IC50 [2]: 0.23 µg/mL (≈ 0.423 µM) | IC50 [3]: 0.13 µg/mL (≈ 0.239 µM)

Cc1c2ccncc2c(C)c2c1[nH]c1ccccc12 [ELLIPTECINE]
IC50 [2]: 0.67 µg/mL (≈ 2.72 µM) | IC50 [3]: 0.13 µg/mL (≈ 0.528 µM)

C=C/C(C)=C\C[C@]1(C)[C@H](C)[C@@H](O)[C@H](O)[C@@]23C(=C[C@H](OC(=O)CC(C)C)C[C@@H]12)[C@@H](OC(C)=O)O[C@H]3OC(C)=O [ESCULENTIN B]
IC50 [1]: 0.68 µg/mL (≈ 1.27 µM) | Activity [2]: inactive | IC50 [3]: 0.17 µg/mL (≈ 0.318 µM)

— ChEMBL document CHEMBL1145417, “Cytotoxic clerodane diterpenoids from fruits of Casearia grewiifolia” (J Nat Prod, 2007)
